High-throughput results as filed in PubChem BioAssay.
CYP2C9 act: human CYP2C9 activators, primary screen, biochemical, luminescence. Cytochrome P450 2C9 (Homo sapiens), P11712. recombinant CYP2C9, luciferin-H conversion; stronger effect = higher value; factor 1 = untreated enzyme, 0 = blocked. activation factor at 5 µM. 96,000 compounds, 1.4% hits. AID 1024, 2008;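 active = activation factor of 2 or more for CYP2C9 at a 5 µM dose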
tolC growth inh: growth inhibitors of E. coli tolC mutant, primary screen, strain BW25113 ΔtolC::kan, 384-well. OD615. growth inhibition, % at 10 µM (by protocol). AID 573, 2007. 65,000 compounds, 2.2% hits;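 active = growth inhibition at or above a cutoff equal to the mean over every tested compound plus 3 SD, cut at about 60% in these data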;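 also: growth measured after 20 h incubation at 37 °C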
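Doses: one dose of 10 µM final / Material: E. coli BW25113 ΔtolC::kan, tolC deletion mutant strain / Buffer or medium: LB with kanamycin 50 µg/mL / Evaluation: percent growth inhibition / Detection: optical density read at 615 nm / Incubation: 37 °C, 20 h exposure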
CYP2C19 activ: human CYP2C19 activators, primary screen, biochemical, luminescence; AID 1025, 2008; Cytochrome P450 2C19 (Homo sapiens), P33261; activation factor at 5 µM; 96,000 tested, under 10 active; recombinant CYP2C19, luciferin-H EGE luminescence; stronger effect = higher value; 0 = fully inhibited enzyme, 1 = untreated enzyme;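 active = activation factor of at least 2 at 5 µM in the primary screen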
Target sequence (P33261 whole entry, looked up): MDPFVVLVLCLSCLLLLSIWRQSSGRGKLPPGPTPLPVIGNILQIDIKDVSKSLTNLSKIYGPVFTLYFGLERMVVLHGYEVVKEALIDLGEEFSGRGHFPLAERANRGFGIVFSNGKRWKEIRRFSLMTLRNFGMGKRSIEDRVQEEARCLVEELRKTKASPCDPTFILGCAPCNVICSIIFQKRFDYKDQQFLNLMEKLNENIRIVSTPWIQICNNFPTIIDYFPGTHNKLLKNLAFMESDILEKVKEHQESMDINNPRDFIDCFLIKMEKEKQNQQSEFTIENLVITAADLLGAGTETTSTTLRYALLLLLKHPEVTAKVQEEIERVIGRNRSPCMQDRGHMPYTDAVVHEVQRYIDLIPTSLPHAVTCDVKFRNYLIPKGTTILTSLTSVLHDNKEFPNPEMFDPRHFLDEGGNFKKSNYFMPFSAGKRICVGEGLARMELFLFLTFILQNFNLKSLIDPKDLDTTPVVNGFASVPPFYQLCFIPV
E coli WT exp: growth inhibitors of wild-type E. coli, primary screen, strain BW25113, expanded library, OD600 | growth inhibition, % at 100 µM | AID 710, 2007 | OD600 absorbance | 98,000 compounds, 0.15% hits;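 active = growth inhibition above about 50% at one test dose, limit read from the data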;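 also: growth measured after 20 h incubation at 37 °C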
CYP2C19 inh: blockers of cytochrome P450 2C19 activity – biochemical, luminescence, ADME assay, primary screen; 96,000 compounds, 21% hits; CYP2C19 Supersomes, luciferin-H EGE luminescence, 30 min; P33261; AID 778, 2007; inhibition, % at 5 µM;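 active = CYP2C19 inhibition above a set limit at 5 µM in the primary screen, cut at about 50% in these data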
CYP2C9 inh: blockers of cytochrome P450 2C9 activity – biochemical, luminescence, ADME assay, primary screen | AID 777, 2007 | CYP2C9 Supersomes, luciferin-H conversion | inhibition, % at 5 µM | 96,000 compounds, 20% hits | P11712;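 active = blocking of liver enzyme CYP2C9 beyond about 50% at 5 µM, limit read from the data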
Numbers stand for hits. Only some compounds are listed: those with a hit (about 29% of all), similar ones and a draw of the others.

How did CC(C)NC(=O)c1cc(-n2cnnc2)ccc1Cl do in these assays?
CYP2C9 act: inactive; CYP2C19 activ: inactive; E coli WT exp: inactive; CYP2C19 inh: inactive; CYP2C9 inh: inactive

What do the screens show for `Nc1c(-c2ccccc2)nc(Cl)nc1-c1ccccc1`?
CYP2C9 act: inactive; CYP2C19 activ: inactive; E coli WT exp: inactive; CYP2C19 inh: inactive; CYP2C9 inh: inactive

What do the screens show for `CCC(C)NC(=O)c1ccc(CS(=O)(=O)c2ccc(OC)cc2)o1` (stereo unspecified)?
CYP2C9 act: inactive; tolC growth inh: inactive; CYP2C19 activ: inactive; E coli WT exp: inactive; CYP2C19 inh: inactive; CYP2C9 inh: inactive

What do the screens show for `CS(=O)(=O)N(CC(=O)NC1CCCCCC1)Cc1ccc(Cl)cc1`?
CYP2C9 act: inactive; CYP2C19 activ: inactive; E coli WT exp: inactive; CYP2C19 inh: inactive; CYP2C9 inh: inactive

Results for O=C1CC(Nc2ccccc2)C(=O)N1CCc1ccccc1 (stereo unspecified) ?
CYP2C9 act: inactive; CYP2C19 activ: inactive; E coli WT exp: inactive; CYP2C19 inh: 79; CYP2C9 inh: inactive

What do the screens show for `N#CCCNC(=O)CCN1CCCCC1`?
CYP2C9 act: inactive; CYP2C19 activ: inactive; E coli WT exp: inactive; CYP2C19 inh: inactive; CYP2C9 inh: inactive

What do the screens show for `CCCn1c(SCC(=O)Nc2ccccc2C(=O)OC)nc2c1c(=O)n(C)c(=O)n2C`?
CYP2C9 act: inactive; tolC growth inh: inactive; CYP2C19 activ: inactive; E coli WT exp: inactive; CYP2C19 inh: inactive; CYP2C9 inh: 72.2

Results for CS(=O)(=O)N1CCC(C(=O)Nc2ccc(Br)cc2F)CC1 ?
CYP2C9 act: inactive; tolC growth inh: inactive; CYP2C19 activ: inactive; E coli WT exp: inactive; CYP2C19 inh: inactive; CYP2C9 inh: inactive

What do the screens show for `CC1CC1C(=O)OCC(=O)NCc1ccc(Cl)cc1` (stereo unspecified)?
CYP2C9 act: inactive; CYP2C19 activ: inactive; E coli WT exp: inactive; CYP2C19 inh: 97; CYP2C9 inh: 53

What do the screens show for `COC(=O)c1ccccc1NC(=O)C1CCCCC1C(=O)O` (stereo unspecified)?
CYP2C9 act: inactive; tolC growth inh: inactive; CYP2C19 activ: inactive; E coli WT exp: inactive; CYP2C19 inh: inactive; CYP2C9 inh: inactive

Results for c1ccc(CSc2ncn(-c3ccccc3)n2)cc1 ?
CYP2C9 act: inactive; tolC growth inh: inactive; CYP2C19 activ: inactive; E coli WT exp: inactive; CYP2C19 inh: 85; CYP2C9 inh: 79

What do the screens show for `O=C(Cn1c(=O)oc2cc(S(=O)(=O)N3CCCC3)ccc21)NCc1ccc(F)cc1`?
CYP2C9 act: inactive; CYP2C19 activ: inactive; E coli WT exp: inactive; CYP2C19 inh: inactive; CYP2C9 inh: 85.1

What do the screens show for `COc1ccc(CCNC(=O)CCN2C(=O)COc3ccccc32)cc1OC`?
CYP2C9 act: inactive; tolC growth inh: inactive; CYP2C19 activ: inactive; E coli WT exp: inactive; CYP2C19 inh: 82; CYP2C9 inh: inactive

How did COc1cccc(-c2nnc(SCC(=O)Nc3ccc4c(c3)OCCO4)n2Cc2ccco2)c1 do in these assays?
CYP2C9 act: inactive; tolC growth inh: inactive; CYP2C19 activ: inactive; E coli WT exp: inactive; CYP2C19 inh: inactive; CYP2C9 inh: 58

How did CC1CN(C(=O)CSc2nc(-c3ccc(F)cc3)cs2)CC(C)O1 (stereo unspecified) do in these assays?
CYP2C9 act: inactive; CYP2C19 activ: inactive; E coli WT exp: inactive; CYP2C19 inh: 79; CYP2C9 inh: inactive

Results for Cc1ccc(Cl)cc1N(CC(=O)N1CCCCCC1)S(C)(=O)=O ?
CYP2C9 act: inactive; tolC growth inh: inactive; CYP2C19 activ: inactive; E coli WT exp: inactive; CYP2C19 inh: inactive; CYP2C9 inh: inactive

How did c1csc(-c2nn3c(C4CCCCC4)nnc3s2)c1 do in these assays?
tolC growth inh: inactive

What do the screens show for `Cn1c(CN2CCN(c3ccc(Cl)cc3)CC2)nc2ccccc21`?
CYP2C9 act: inactive; tolC growth inh: inactive; CYP2C19 activ: inactive; E coli WT exp: inactive; CYP2C19 inh: 64.0; CYP2C9 inh: inactive

How did O=S(=O)(N/N=C1/CC(c2ccccc2)Oc2ccccc21)c1ccc(Br)cc1 (stereo unspecified) do in these assays?
CYP2C9 act: inactive; CYP2C19 activ: inactive; E coli WT exp: inactive; CYP2C19 inh: inactive; CYP2C9 inh: 65

Results for CCN(CC)C(=O)C1CCCN(c2ccc([N+](=O)[O-])cc2/C=N/NC(=O)c2cccc([N+](=O)[O-])c2)C1 (stereo unspecified) ?
CYP2C9 act: inactive; CYP2C19 activ: inactive; E coli WT exp: inactive; CYP2C19 inh: inactive; CYP2C9 inh: inactive

How did O=C(CNS(=O)(=O)c1ccc(Br)s1)N1CCC(N2CCCCC2)CC1 do in these assays?
CYP2C9 act: inactive; tolC growth inh: inactive; CYP2C19 activ: inactive; E coli WT exp: inactive; CYP2C19 inh: inactive; CYP2C9 inh: inactive

How did O=C(N/N=C/c1ccc([N+](=O)[O-])o1)c1cc(-c2ccncc2)nc2ccccc12 do in these assays?
CYP2C9 act: inactive; CYP2C19 activ: inactive; E coli WT exp: inactive; CYP2C19 inh: 53.3; CYP2C9 inh: 90.0

How did Cc1ccc(S(=O)(=O)NCCN(CCNS(=O)(=O)c2ccc(C)cc2)S(C)(=O)=O)cc1 do in these assays?
CYP2C9 act: inactive; tolC growth inh: inactive; CYP2C19 activ: inactive; E coli WT exp: inactive; CYP2C19 inh: inactive; CYP2C9 inh: inactive

How did COc1cccc(C(=O)CSc2nnc(-c3cc(OC)c(OC)c(OC)c3)o2)c1 do in these assays?
CYP2C9 act: inactive; tolC growth inh: inactive; CYP2C19 activ: inactive; E coli WT exp: inactive; CYP2C19 inh: inactive; CYP2C9 inh: inactive

Results for Cc1ccc(N2C(=O)C3ON(c4ccccc4)C(c4ccncc4)C3C2=O)cc1 (stereo unspecified) ?
CYP2C9 act: inactive; tolC growth inh: inactive; CYP2C19 activ: inactive; E coli WT exp: inactive; CYP2C19 inh: 100; CYP2C9 inh: 97

What do the screens show for `CC1=N/C(=C/c2ccc([N+](=O)[O-])cc2)C(=O)N1c1ccc(Cl)cc1Cl`?
CYP2C9 act: inactive; CYP2C19 activ: inactive; E coli WT exp: inactive; CYP2C19 inh: inactive; CYP2C9 inh: inactive

Results for COC(=O)c1ccccc1NS(=O)(=O)c1ccc2c3c(cccc13)C(=O)N2 ?
CYP2C9 act: inactive; tolC growth inh: inactive; CYP2C19 activ: inactive; CYP2C19 inh: 76; CYP2C9 inh: 100

What do the screens show for `O=C(CSc1nnc(COc2ccc(F)cc2)o1)N1c2ccccc2CCc2ccccc21`?
CYP2C9 act: inactive; tolC growth inh: inactive; CYP2C19 activ: inactive; E coli WT exp: inactive; CYP2C19 inh: 83.4; CYP2C9 inh: 95.5

What do the screens show for `COc1cccc(NC(=O)CN(c2cccc(F)c2)S(C)(=O)=O)c1`?
CYP2C9 act: inactive; tolC growth inh: inactive; CYP2C19 activ: inactive; E coli WT exp: inactive; CYP2C19 inh: inactive; CYP2C9 inh: inactive

What do the screens show for `O=C(NCCNC(=O)c1cc(OCC(F)(F)F)ccc1OCC(F)(F)F)Nc1cccc(C(F)(F)F)c1`?
CYP2C9 act: inactive; CYP2C19 activ: inactive; E coli WT exp: inactive; CYP2C19 inh: inactive; CYP2C9 inh: 67

Results for Cc1cccc(NC(=S)NN(Cc2ccccc2)c2ccccc2)c1C ?
CYP2C9 act: inactive; CYP2C19 activ: inactive; E coli WT exp: inactive; CYP2C19 inh: inactive; CYP2C9 inh: inactive
